Shown are actives, neighbours in structure and some others; about 5.5% of the full set was active somewhere.
Cl transport mod = modulates chloride dependent transport by human KCC2; KCC2 cells, thallium flux FluoZin-2 fluorescence; B-score of Tl+ flux slope (higher = more flux/activation; lower = inhibition) at 10 µM; hit rate 2.2% among 190,000;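 active = thallium flux slope and its plate-corrected score both differing from the plate sample mean at a set confidence after two filtering rounds, in either direction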;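 note: slope of fluorescence scaled to starting intensity during 10 to 20 s after thallium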
WT yeast gro inh = growth inhibition of WT yeast, mitochondrial fusion screen. mitochondrial fusion phenotypic screen, WT strain. inhibition, % at 10 µM. hit rate 2.1% among 190,000; in the data active = inhibition above about 58%; tested in S. cerevisiae
RAM network inh = yeast RAM network inhibition | S. cerevisiae dse1pr::URA3 reporter, 5-FOA growth OD615, 2 d; analog-sensitive cbk1-as2 kinase mutant strain | inhibition, % at 50 µM | hit rate 1.8% among 190,000 | AID 868;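 active = inhibition above a set limit, 3 SD over mean compound inhibition, cut at about 8.4% in these data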;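 note: 0% = DMSO-only wells with no growth and 100% = 10 µM 1-NA-PP1 full growth; inhibition rescues growth on 5-FOA so higher OD means more RAM inhibition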
Yeast growth inh = yeast BB579 growth reduction in restrictive medium | S. cerevisiae BB579 growth, OD615, 48 h | inhibition, % at 10 µM | hit rate 0.51% among 140,000 | AID 804;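 active = inhibition above a set limit, 3 SD over the mean compound inhibition, cut at about 44% in these data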
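Test system: Saccharomyces cerevisiae DeaD strain BB579, replicative lifespan model yeast | Buffer or medium: Restrictive CSMM-D medium | Doses: One dose, 10 µM compound with 0.25% DMSO | Incubation: 48 h exposure, 30 °C | Detection: Culture absorbance at 615 nm | Control set: Amphotericin B at 10 µg/mL as positive control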
Yeast life ext = yeast lifespan extension; S. cerevisiae growth with nicotinamide, OD615; deaD strain in restrictive glucose medium; inhibition of the nicotinamide effect, % at 10 µM; hit rate 0.68% among 130,000; AID 775;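 active = inhibition above a set limit, placed 3 SD over the median of all compounds, cut at about 26% in these data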;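 note: 0% = nicotinamide-treated wells and 100% = cells grown without nicotinamide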
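Material: Modified budding yeast, DeaD strain | Medium: Restrictive glucose medium | Probe or stimulus: 1.5 mM nicotinamide | Dosing: Single dose 10 µM compound, 0.25% DMSO | Times: 48 h at 30 °C | Technique: OD615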
Starred values were filed as active, the others as inactive; x = no result shown.

SMILES	Cl transport mod	WT yeast gro inh	RAM network inh	Yeast growth inh	Yeast life ext
CN1CCN(c2ccc(Cl)cc2NC(=O)/C=C/c2ccc(F)cc2)CC1	0.59	83*	3	x	x
O=C1CC(c2ccccc2)CC(O)=C1C=NCCN1CCN(Cc2ccccc2)CC1 (configuration not stated)	-0.27	x	x	x	x
N#CC1(c2ccccc2)CCC(=O)N1c1ccccc1 (configuration not stated)	-0.23	x	x	x	x
COc1cccc(OC)c1C(=O)NC(=S)N1CCN(c2ccc(C(F)(F)F)cc2[N+](=O)[O-])CC1	-1.9	10	2	-4	-14
Cc1nc2ccc(C(=O)OCc3ccccc3Br)cc2nc1C	x	-1	8	-53	-2
CCCc1ccc(-c2cc(C(=O)N/N=C/c3ccc([N+](=O)[O-])o3)c3ccccc3n2)cc1	-0.051	63*	1	-33	-9
O=C(c1cc(-c2ccccc2)nc2ccccc12)N1CCc2ccccc2C1	-0.57	71*	4	-27	1
Cc1cc(SCC(=O)OCC(=O)NCc2ccc3c(c2)OCO3)c(C)cc1Br	0.044	-3	11*	-16	-1
O=C(COC(=O)Cc1ccc(S(=O)(=O)N2CCOCC2)s1)NCc1ccc(Cl)cc1	-0.22	-9	2	-34	-12
O=S(=O)(N/N=C/c1ccc(N2CCOCC2)cc1)c1ccc(Br)cc1	-1.4	11	4	x	x
Oc1ccc2ccccc2c1/C=N/c1nccs1	1.4	16	1	-41	75*
c1ccc2c(c1)OCC(c1csc3ncnc(N4CCCCC4)c13)O2 (configuration not stated)	0.02	36	1	-4	x
Clc1cccc(-c2cc3nc4c(c(N5CCOCC5)n3n2)CCCC4)c1	-0.17	85*	-1	-25	-10
CC(C)c1ccc(C2=C(O)c3ccccc3C(=O)C2=O)cc1	1.5	-4	1	5	46*
O=C1c2ccccc2N2C(=O)c3ccccc3C2N1O (configuration not stated)	2.8	14	0	-33	39*
O=C(N1CCN(CCO)CC1)N1c2ccccc2CCc2ccccc21	-0.141	x	x	x	x
COc1ccc(C(C)(C)C)cc1NC(=O)COC(=O)c1ccc([N+](=O)[O-])o1	-0.78	76	-1	x	x
O=C(CCl)c1ccc(Cc2ncc(C(F)(F)F)cc2Cl)s1	0.14	11	1	-13	68*
CCn1c(CCCOc2ccc(Cl)cc2Cl)nnc1SCC(=O)Nc1cc(F)ccc1C	-0.71	79*	5	-33	7
Cc1sc(NC(=O)CSc2nnnn2C2CCCCC2)c(C#N)c1C	x	75*	3	-20	-3
O=C1c2ccccc2CC1(Cc1ccccc1)Cc1ccccc1	-0.15	73*	2	-24	x
CCCNC(=O)C1CNc2ccccc2O1 (configuration not stated)	1.1	-24	3	22	-4
O=C(N/N=C/C1C(c2ccccc2)C1(Cl)Cl)c1cccc(Br)c1 (configuration not stated)	-0.15	18	0	-53	-21
CCCc1nc2c(=O)n(C)c(=O)nc-2n(C)n1	x	64*	-1	x	x
Cc1cccc(N2CCN(C(c3ccccc3)c3nnnn3C(C)(C)C)CC2)c1C (configuration not stated)	-0.027	75*	0	-32	x
SMILES	Cl transport mod	WT yeast gro inh	RAM network inh	Yeast growth inh	Yeast life ext
CC1(C(=O)NCc2ccc(F)cc2)Oc2ccccc2NC1=O (configuration not stated)	1	-6	3	x	x
Cc1cccc(Nc2c([N+](=O)[O-])cc(C(=O)N3CC(=O)Nc4ccccc43)cc2[N+](=O)[O-])c1	-1.5	-17	9.5*	x	x
CC(C)(C)c1ccc(S(=O)(=O)N(CCCN2CCOCC2)Cc2cccs2)cc1	0.12	18	-1	-19	1
Cc1ccc(C(c2nnnn2CC2CCCO2)N2CCN(c3cccc(C)c3C)CC2)cc1 (configuration not stated)	-0.98	60*	-1	-37	-2
CCOC(=O)c1sc2nc(CC(=O)OC)nc(NCC(=O)OC)c2c1C	0.87	22	1	-38	-18
COc1cc(NC(=O)c2cccc(Cl)c2)ccc1NC(=O)c1cccs1	-0.17	10	9.3*	x	x
NC(=O)COc1ccc(-n2cnnn2)cc1	-0.17	-6	0	x	x
Cc1cc(C)cc(CC(Cc2nc3ccccc3[nH]2)c2nc3ccccc3[nH]2)c1 (configuration not stated)	x	7	0	5	-6
CCOC(=O)c1cc(CC)sc1/N=C/c1c(O)ccc2ccccc12	0.14	-6	3	-6	32*
Cn1c(CCCOc2ccc(Cl)cc2Cl)nnc1SCC(=O)Nc1ccc(F)c(Cl)c1	0.016	10	9.0*	-19	6
